In ChEMBL document CHEMBL1212938, “Inhibition of mycobacterial replication by pyrimidines possessing various C-5 functionalities and related 2'-deoxynucleoside analogues using in vitro and in vivo models” (J Med Chem, 2010):
In brackets after ≈: the same amount, converted by molar mass. Activity calls are given as the source filed them. The rule behind the calls is not given here.

Experiments:
[1] = tested on: Mycobacterium tuberculosis; assay: Antitubercular activity against Mycobacterium tuberculosis H37Ra after 6 days by microplate alamar blue assay; type: functional; settings: 144 h
Method in brief: (§1)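 MABA run in 7H9GC medium, with drug diluted from DMSO stocks made at 100× the highest final concentration. Final levels were 100, 50, 10, 5, 2.5 and 1 μg/mL in triplicate, and the experiment was done three times. Inoculum was 2.5 × 10⁵ CFU/mL final. Alamar Blue plus Tween-80 was added once bacteria-only control wells turned pink, from day 6 on, and plates were read visually and by fluorescence after 24 h. Visual MIC is the lowest concentration preventing the blue-to-pink change. Mean percent inhibition was taken relative to bacteria-only and medium-only wells.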

[2] = tested on: Proteus vulgaris; assay: Antibacterial activity against Proteus vulgaris at 100 ug/ml after 16 to 20 hrs by broth microdilution method; type: functional, organism-based
[3] = tested on: Streptococcus pneumoniae; assay: Antibacterial activity against Streptococcus pneumoniae at 100 ug/ml after 16 to 20 hrs by broth microdilution method; type: functional, organism-based
[4] = tested on: Mycobacterium tuberculosis; assay: Antitubercular activity against Mycobacterium tuberculosis H37Ra at 50 ug/ml after 6 days by microplate alamar blue assay; type: functional; settings: 144 h; method in brief: as §1
[5] = tested on: Bacillus subtilis; assay: Antibacterial activity against Bacillus subtilis at 100 ug/ml after 16 to 20 hrs by broth microdilution method; type: functional, organism-based
[6] = tested on: Listeria monocytogenes; assay: Antibacterial activity against Listeria monocytogenes at 100 ug/ml after 16 to 20 hrs by broth microdilution method; type: functional, organism-based
[7] = Cytotoxicity against human HuH7 cells assessed as cell viability at 200 ug/ml after 2 days by XTT assay; type: cell-based; settings: huh-7, 48 h
Method in brief: (§2)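 Huh-7 cells seeded at 1 × 10⁵ cells/well and left to attach 6-8 h. Medium then replaced with compound at 200, 100, 50, 10 or 1 μg/mL, with a DMSO control, and incubated 2 days at 37 °C. Viability by XTT, absorbance read at 450-500 nm.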

[8] = tested on: Staphylococcus epidermidis; assay: Antibacterial activity against Staphylococcus epidermidis at 100 ug/ml after 16 to 20 hrs by broth microdilution method; type: functional, organism-based
[9] = tested on: Enterococcus faecalis; assay: Antibacterial activity against Enterococcus faecalis at 100 ug/ml after 16 to 20 hrs by broth microdilution method; type: functional, organism-based
[10] = tested on: Streptococcus pyogenes; assay: Antibacterial activity against Streptococcus pyogenes at 100 ug/ml after 16 to 20 hrs by broth microdilution method; type: functional, organism-based
[11] = tested on: Salmonella typhimurium; assay: Antibacterial activity against Salmonella Typhimurium at 100 ug/ml after 16 to 20 hrs by broth microdilution method; type: functional, organism-based; settings: Salmonella enterica subsp. enterica serovar Typhimurium
[12] = tested on: Mycobacterium tuberculosis; assay: Antitubercular activity against Mycobacterium tuberculosis H37Ra at 10 ug/ml after 6 days by microplate alamar blue assay; type: functional; settings: 144 h; method in brief: as §1
[13] = Cytotoxicity against human HuH7 cells assessed as cell viability at > 200 ug/ml after 2 days by [3H]thymidine incorporation assay; type: cell-based; settings: huh-7, 48 h
[14] = tested on: Pseudomonas aeruginosa; assay: Antibacterial activity against Pseudomonas aeruginosa at 100 ug/ml after 16 to 20 hrs by broth microdilution method; type: functional, organism-based
[15] = tested on: Mycobacterium tuberculosis; assay: Antitubercular activity against Mycobacterium tuberculosis H37Ra at 100 ug/ml after 6 days by microplate alamar blue assay; type: functional; settings: 144 h; method in brief: as §1
[16] = Cytotoxicity against human HuH7 cells assessed as cell viability after 2 days by XTT assay; type: cell-based, Huh-7; settings: for CC50 at 48 h: HuH7 cells; method in brief: as §2
[17] = tested on: Escherichia coli; assay: Antibacterial activity against Escherichia coli at 100 ug/ml after 16 to 20 hrs by broth microdilution method; type: functional, organism-based
[18] = tested on: Staphylococcus aureus; assay: Antibacterial activity against Staphylococcus aureus at 100 ug/ml after 16 to 20 hrs by broth microdilution method; type: functional, organism-based
[19] = tested on: Mycobacterium tuberculosis; assay: Antitubercular activity against Mycobacterium tuberculosis H37Ra at 2.5 to 5 ug/ml after 6 days by microplate alamar blue assay; type: functional; method in brief: as §1
[20] = tested on: Mycobacterium tuberculosis; assay: Antitubercular activity against Mycobacterium tuberculosis H37Ra infected in BALB/c mouse assessed as reduction of CFU counts in spleen at 50 mg/kg, ip administered 5 days after infection for 25 days measured after 3 days last dose; type: functional, organism-based; parameters: dose 50 mg/kg
Method in brief: (§3)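 Female BALB/c mice, 5–6 weeks old, were infected iv via the tail vein with about 2.5 × 10⁵ CFU of H37Ra in PBS, 5 per group. From day 5, drug was given ip at 50 mg/kg, 5 days/week, for 25 treatment days, in 10% DMSO–saline or poly(ethylene glycol) methyl ether. Controls received diluent only. Three days after the last dose, lung, liver and spleen homogenates were plated on 7H11 agar at 37 °C for up to 4 weeks. Colony counts were done blinded.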

[21] = tested on: Mycobacterium tuberculosis; assay: Antitubercular activity against Mycobacterium tuberculosis H37Ra at 5 ug/ml after 6 days by microplate alamar blue assay; type: functional; settings: 144 h; method in brief: as §1
[22] = tested on: Mus musculus; assay: Toxicity in Mycobacterium tuberculosis H37Ra infected in BALB/c mouse assessed as adverse effect at 50 mg/kg, ip administered 5 days after infection for 25 days; type: organism-based; parameters: dose 50 mg/kg, route intraperitoneal; settings: in vivo
Method in brief: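 BALB/c mice infected with H37Ra were given 50 mg/kg ip in 10% DMSO–saline from day 5 post-infection, 5 days/week, over 25 treatment days. They were monitored for weight loss and behavioural changes and examined by gross necropsy after euthanasia.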

[23] = tested on: Mycobacterium tuberculosis; assay: Antitubercular activity against Mycobacterium tuberculosis H37Ra infected in BALB/c mouse assessed as reduction of CFU counts in liver at 50 mg/kg, ip administered 5 days after infection for 25 days measured after 3 days last dose; type: functional, organism-based; parameters: dose 50 mg/kg; method in brief: as §3
[24] = tested on: Mycobacterium tuberculosis; assay: Antitubercular activity against Mycobacterium tuberculosis H37Ra infected in BALB/c mouse assessed as reduction of CFU counts in lungs at 50 mg/kg, ip administered 5 days after infection for 25 days measured after 3 days last dose; type: functional, organism-based; parameters: dose 50 mg/kg; method in brief: as §3
[25] = tested on: Enterococcus faecalis; assay: Antibacterial activity against Enterococcus faecalis after 16 to 20 hrs by broth microdilution method; type: functional
Method in brief: (§4)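 Broth microdilution MIC. Exponentially growing bacteria diluted in sterile liquid medium to a final inoculum of 1 × 10⁴ CFU/mL, cultured with serial compound dilutions for 16-20 h. MIC taken as the lowest inhibitory concentration.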

[26] = tested on: Staphylococcus aureus; assay: Antibacterial activity against Staphylococcus aureus after 16 to 20 hrs by broth microdilution method; type: functional; method in brief: as §4
[27] = tested on: Streptococcus pyogenes; assay: Antibacterial activity against Streptococcus pyogenes after 16 to 20 hrs by broth microdilution method; type: functional; method in brief: as §4
[28] = tested on: Staphylococcus epidermidis; assay: Antibacterial activity against Staphylococcus epidermidis after 16 to 20 hrs by broth microdilution method; type: functional; method in brief: as §4
[29] = tested on: Listeria monocytogenes; assay: Antibacterial activity against Listeria monocytogenes after 16 to 20 hrs by broth microdilution method; type: functional; method in brief: as §4
[30] = tested on: Mycobacterium tuberculosis; assay: Antitubercular activity against Mycobacterium tuberculosis H37Ra at 1 ug/ml after 6 days by microplate alamar blue assay; type: functional; settings: 144 h; method in brief: as §1

SMILES	MIC50 [1] [µg/mL]	Activity [2]	Activity [3]	inhibition at 50 µg/mL [4] [%]	Activity [5]	Activity [6]	Activity [7]	Activity [8]	Activity [9]	Activity [10]	Activity [11]	inhibition at 10 µg/mL [12] [%]	Activity [13]	Activity [14]	inhibition at 100 µg/mL [15] [%]	CC50 at 48 h [16] [µg/mL]	Activity [17]	Activity [18]	inhibition at 5 µg/mL [21] [%]	further results
O=c1[nH]cc(C#Cc2ccccc2)c(=O)[nH]1	> 10	inactive	inactive	90	inactive	inactive	Non-toxic	inactive	inactive	inactive	inactive	40	Non-toxic	inactive	90	> 100	inactive	inactive	–	–
O=c1[nH]c(=O)n([C@H]2C[C@H](O)[C@@H](CO)O2)cc1C#Cc1ccccn1	2.5 (≈ 7.59 µM)	inactive	inactive	78	inactive	inactive	Non-toxic	inactive	inactive	inactive	inactive	68	Non-toxic	inactive	90	–	inactive	inactive	–	inhibition (INH) [19]: 50%
O=c1[nH]cc(C#Cc2ccccn2)c(=O)[nH]1	5 (≈ 23.5 µM)	inactive	inactive	70	inactive	inactive	Non-toxic	inactive	inactive	inactive	inactive	60	Non-toxic	inactive	90	> 100	inactive	inactive	50	Activity [20]: Active; Activity [22]: Non-toxic; Activity [23]: Active; Activity [24]: Active
CCCc1cc2c[nH]c(=O)nc2o1	100 (≈ 561 µM)	inactive	inactive	–	inactive	inactive	–	inactive	inactive	inactive	inactive	0	–	inactive	50	–	inactive	inactive	–	–
CCCCCC#Cc1c[nH]c(=O)[nH]c1=O	–	inactive	inactive	–	inactive	–	–	–	–	–	inactive	–	–	inactive	–	–	inactive	–	–	MIC90 [25]: 50 µg/mL (≈ 242 µM); MIC90 [26]: 50 µg/mL (≈ 242 µM); MIC90 [27]: 50 µg/mL (≈ 242 µM); MIC90 [28]: 10 µg/mL (≈ 48.5 µM); MIC90 [29]: 50 µg/mL (≈ 242 µM)
Nc1nc(=O)n([C@H]2C[C@H](O)[C@@H](CO)O2)cc1C#Cc1ccccn1	2.5 (≈ 7.61 µM)	inactive	inactive	90	inactive	inactive	Non-toxic	inactive	inactive	inactive	inactive	70	Non-toxic	inactive	90	–	inactive	inactive	–	Activity [20]: Active; Activity [22]: Non-toxic; Activity [23]: Active; Activity [24]: Active; inhibition (INH) [19]: 50%; Activity ([16]; huh-7, 48 h): Non-toxic
CCCCCc1ccc(C#Cc2c[nH]c(=O)[nH]c2=O)cc1	10 (≈ 35.4 µM)	inactive	inactive	50	inactive	inactive	Non-toxic	inactive	inactive	inactive	inactive	50	Non-toxic	inactive	90	> 100	inactive	inactive	0	–
NNC(=O)c1ccncc1 [ISONIAZID]	< 1	–	–	–	–	–	–	–	–	–	–	–	–	–	–	–	–	–	–	inhibition at 1 µg/mL [30]: 100%
C(C#Cc1ccccn1)#Cc1ccccn1	< 1	inactive	inactive	100	inactive	inactive	Non-toxic	inactive	inactive	inactive	inactive	100	Non-toxic	inactive	100	–	inactive	inactive	–	inhibition at 1 µg/mL [30]: 80%
CO[C@H]1/C=C/O[C@@]2(C)Oc3c(C)c(O)c4c(O)c(c(/C=N/N5CCN(C)CC5)c(O)c4c3C2=O)NC(=O)/C(C)=C\C=C\[C@H](C)[C@H](O)[C@@H](C)[C@@H](O)[C@@H](C)[C@H](OC(C)=O)[C@@H]1C [RIFAMPIN]	< 1	–	–	–	–	–	–	–	–	–	–	–	–	–	–	–	–	–	–	inhibition at 1 µg/mL [30]: 100%
CCCc1ccc(C#Cc2c[nH]c(=O)[nH]c2=O)cc1	< 10	inactive	inactive	55	inactive	inactive	Non-toxic	inactive	inactive	inactive	inactive	55	Non-toxic	inactive	90	> 100	inactive	inactive	0	–
N[C@@H]1CONC1=O [CYCLOSERINE]	5 (≈ 49 µM)	–	–	–	–	–	–	–	–	–	–	67	–	–	–	–	–	–	50	Activity [20]: Active; Activity [23]: Active; Activity [24]: Active
